In ChEMBL document CHEMBL1128531 (J Med Chem, 1995):
Calls of active or inactive are those of the source. No cut-off for these calls is given here.

Tests used:
[1] = target: Beta-2 adrenergic receptor (Homo sapiens, UniProt P07550); experiment: Binding affinity against Beta-2 adrenergic receptor
[2] = target: T1, 5-hydroxytryptamine receptor 1A (Mus musculus, UniProt Q64264); experiment: Binding affinity against serotonergic 5-HT1a receptor
T1 sequence (Q64264 whole entry): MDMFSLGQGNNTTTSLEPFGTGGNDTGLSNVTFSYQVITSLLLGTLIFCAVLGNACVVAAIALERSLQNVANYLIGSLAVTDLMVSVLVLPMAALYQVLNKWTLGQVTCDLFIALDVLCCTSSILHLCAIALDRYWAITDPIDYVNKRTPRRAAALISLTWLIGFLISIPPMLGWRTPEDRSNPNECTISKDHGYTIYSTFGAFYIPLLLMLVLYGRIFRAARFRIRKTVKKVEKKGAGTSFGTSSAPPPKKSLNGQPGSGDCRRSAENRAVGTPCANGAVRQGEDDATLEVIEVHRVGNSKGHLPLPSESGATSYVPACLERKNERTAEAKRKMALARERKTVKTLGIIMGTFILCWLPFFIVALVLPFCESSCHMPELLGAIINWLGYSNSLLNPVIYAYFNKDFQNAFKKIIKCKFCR

[3] = target: Beta-1 adrenergic receptor (Homo sapiens, UniProt P08588); experiment: Binding affinity against Beta-1 adrenergic receptor
Beta-1 adrenergic receptor, sequence (P08588 whole entry): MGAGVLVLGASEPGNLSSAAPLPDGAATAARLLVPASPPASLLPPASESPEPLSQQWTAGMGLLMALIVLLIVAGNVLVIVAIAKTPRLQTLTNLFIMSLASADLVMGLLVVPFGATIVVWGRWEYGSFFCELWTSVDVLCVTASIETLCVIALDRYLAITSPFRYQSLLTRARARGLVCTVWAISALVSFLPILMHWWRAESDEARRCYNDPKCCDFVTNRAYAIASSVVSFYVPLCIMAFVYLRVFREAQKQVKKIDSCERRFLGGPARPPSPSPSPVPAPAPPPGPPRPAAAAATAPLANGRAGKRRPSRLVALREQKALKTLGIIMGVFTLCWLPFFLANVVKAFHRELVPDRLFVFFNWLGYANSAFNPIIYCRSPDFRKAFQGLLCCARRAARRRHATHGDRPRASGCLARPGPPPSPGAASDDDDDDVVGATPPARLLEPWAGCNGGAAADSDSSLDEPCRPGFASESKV

[4] = target: 5-hydroxytryptamine receptor 2A (Bos taurus, UniProt Q75Z89); experiment: Binding affinity against serotonergic 5-HT2 receptor
5-hydroxytryptamine receptor 2A, sequence (Q75Z89 whole entry): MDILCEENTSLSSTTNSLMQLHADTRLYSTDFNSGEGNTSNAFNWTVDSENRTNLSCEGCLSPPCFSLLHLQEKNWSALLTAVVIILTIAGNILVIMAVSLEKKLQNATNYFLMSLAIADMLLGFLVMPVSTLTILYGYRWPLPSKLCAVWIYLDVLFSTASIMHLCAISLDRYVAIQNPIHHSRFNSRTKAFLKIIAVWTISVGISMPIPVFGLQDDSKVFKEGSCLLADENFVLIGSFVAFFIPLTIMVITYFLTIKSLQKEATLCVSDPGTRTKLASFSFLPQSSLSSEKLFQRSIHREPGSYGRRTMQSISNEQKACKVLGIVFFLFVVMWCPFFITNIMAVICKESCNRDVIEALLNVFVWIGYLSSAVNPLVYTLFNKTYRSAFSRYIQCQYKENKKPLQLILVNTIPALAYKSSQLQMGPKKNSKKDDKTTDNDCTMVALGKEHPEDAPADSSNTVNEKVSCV

Rattus norvegicus = experiment: Ability to produce robust rotation in the lesioned rat after subcutaneous administration; format: functional; settings: sc
[5] = target: T2, 5-hydroxytryptamine receptor 2C (Rattus norvegicus, UniProt P08909); experiment: Binding affinity against serotonergic 5-HT1c receptor
T2 sequence (P08909 whole entry): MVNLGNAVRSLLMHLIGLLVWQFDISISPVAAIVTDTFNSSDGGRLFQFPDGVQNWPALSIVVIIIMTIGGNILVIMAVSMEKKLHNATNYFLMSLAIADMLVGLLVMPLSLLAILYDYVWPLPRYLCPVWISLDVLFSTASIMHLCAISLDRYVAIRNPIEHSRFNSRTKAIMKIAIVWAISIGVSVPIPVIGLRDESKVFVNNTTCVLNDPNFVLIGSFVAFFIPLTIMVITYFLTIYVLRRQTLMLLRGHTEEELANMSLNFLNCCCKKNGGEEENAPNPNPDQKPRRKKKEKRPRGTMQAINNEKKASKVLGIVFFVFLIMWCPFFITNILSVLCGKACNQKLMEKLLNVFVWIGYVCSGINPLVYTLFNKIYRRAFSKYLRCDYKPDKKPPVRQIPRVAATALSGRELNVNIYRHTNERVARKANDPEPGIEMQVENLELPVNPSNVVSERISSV

D(2) dopamine receptor [6] = target: T3, D(2) dopamine receptor (Homo sapiens, UniProt P14416)
T3 sequence (P14416 whole entry): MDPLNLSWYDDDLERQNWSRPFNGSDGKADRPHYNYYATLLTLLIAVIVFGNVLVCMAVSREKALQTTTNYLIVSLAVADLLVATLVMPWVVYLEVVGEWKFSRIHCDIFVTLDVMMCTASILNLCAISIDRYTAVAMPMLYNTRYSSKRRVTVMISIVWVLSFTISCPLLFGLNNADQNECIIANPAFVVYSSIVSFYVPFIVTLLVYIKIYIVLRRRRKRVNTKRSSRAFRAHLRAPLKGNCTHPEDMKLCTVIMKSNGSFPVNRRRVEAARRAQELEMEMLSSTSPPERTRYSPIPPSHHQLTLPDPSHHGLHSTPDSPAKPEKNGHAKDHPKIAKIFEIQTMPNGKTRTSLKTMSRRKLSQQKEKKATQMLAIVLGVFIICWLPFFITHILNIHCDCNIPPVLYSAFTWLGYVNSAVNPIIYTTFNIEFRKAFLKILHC

D(2) dopamine receptor [7] = target: T3, D(2) dopamine receptor; experiment: Intrinsic activity relative to dopamine for human Dopamine receptor D2 at 10 uM
Procedure, shortened: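 Adenylate cyclase functional assay in LTK cells transfected with the human D2 receptor. […] Values are mean ± SEM over the stated number of experiments.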

D(2) dopamine receptor [8] = target: T3, D(2) dopamine receptor; experiment: Adenylate cyclase assay carried out in LTK cells transfected with human Dopamine receptor D2; format: cell-based
D(2) dopamine receptor [9] = target: T3, D(2) dopamine receptor; experiment: Binding affinity against cloned human Dopamine receptor D2 using [3H]spiperone as radioligand transfected in LTK cells
D(1A) dopamine receptor [10] = target: T4, D(1A) dopamine receptor (Homo sapiens, UniProt P21728); experiment: Binding affinity against cloned human Dopamine receptor D1 using [125I]-SCH 23982 as radioligand transfected in HEK cells; format: cell-based, HEK293
T4 sequence (P21728 whole entry): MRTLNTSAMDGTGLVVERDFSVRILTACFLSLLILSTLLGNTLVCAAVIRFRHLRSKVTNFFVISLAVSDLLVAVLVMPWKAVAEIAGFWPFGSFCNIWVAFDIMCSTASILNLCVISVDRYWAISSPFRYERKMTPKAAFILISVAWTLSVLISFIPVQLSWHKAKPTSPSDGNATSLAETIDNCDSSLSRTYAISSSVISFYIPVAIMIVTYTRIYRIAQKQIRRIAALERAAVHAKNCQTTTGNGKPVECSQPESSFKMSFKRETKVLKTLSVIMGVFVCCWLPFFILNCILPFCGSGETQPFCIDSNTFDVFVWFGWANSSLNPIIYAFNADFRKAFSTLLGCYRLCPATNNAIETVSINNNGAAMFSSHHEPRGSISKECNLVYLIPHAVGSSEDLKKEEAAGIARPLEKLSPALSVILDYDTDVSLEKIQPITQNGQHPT

D(1A) dopamine receptor [11] = target: T4, D(1A) dopamine receptor; experiment: Adenylate cyclase assay carried out in LTK cells transfected with human Dopamine receptor D1; format: cell-based

Beta-2 adrenergic receptor, sequence (P07550 whole entry): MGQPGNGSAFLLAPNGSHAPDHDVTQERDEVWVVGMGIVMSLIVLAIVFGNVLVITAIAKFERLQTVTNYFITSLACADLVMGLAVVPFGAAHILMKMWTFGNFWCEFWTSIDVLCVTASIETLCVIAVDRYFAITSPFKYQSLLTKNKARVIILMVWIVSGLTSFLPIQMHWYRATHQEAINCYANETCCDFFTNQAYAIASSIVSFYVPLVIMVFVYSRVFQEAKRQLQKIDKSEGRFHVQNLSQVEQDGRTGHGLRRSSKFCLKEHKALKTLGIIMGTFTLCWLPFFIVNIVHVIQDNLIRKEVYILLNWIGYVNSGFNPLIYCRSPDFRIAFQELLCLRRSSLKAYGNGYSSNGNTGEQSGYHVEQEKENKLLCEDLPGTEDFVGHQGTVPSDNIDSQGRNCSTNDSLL

| Compound | ED50 (Rattus norvegicus) | IA (D(2) dopamine receptor [7]) | EC50 (D(2) dopamine receptor [8]) | Ki (D(2) dopamine receptor [9]) | Ki (D(1A) dopamine receptor [10]) | EC50 (D(1A) dopamine receptor [11]) | further results |
| --- | --- | --- | --- | --- | --- | --- | --- |
| Oc1cc2c(cc1O)[C@H]1c3ccccc3CN[C@@H]1CC2 [DIHYDREXIDINE] | 0.04 µmol/kg | – | – | – | – | – | Ki [1]: 1200 nM; Ki [2]: > 3000 nM; Ki [3]: 1500 nM; Ki [4]: > 3000 nM; Ki [5]: 2400 nM |
| Oc1cc2c(cc1O)[C@@H](c1ccccc1)CNCC2 [(R)-SKF-38393] | 0.02 µmol/kg | – | – | – | – | – | IA (D(2) dopamine receptor [6]): inactive |
| NC[C@@H]1O[C@H](C23CC4CC(CC(C4)C2)C3)Cc2c1ccc(O)c2O | – | 18% | > 4000 nM | 1550 nM | – | – | – |
| CCCc1cc2c(s1)CN[C@H]1CCc3cc(O)c(O)cc3[C@H]21 | – | 3% | > 10000 nM | 4020 nM | 3050 nM | 1700 nM | – |
| CCCc1cc2c(s1)CN[C@@H]1CCc3cc(O)c(O)cc3[C@@H]21 [A-86929] | – | – | 3900 nM | 710 nM | 49 nM | 9 nM | – |
